For data set [1], the system named is Staphylococcus aureus. The data set can be described thus: Growth inhibition of Staphylococcus aureus Mu50 after 20 hrs by broth microdilution method. The data set is classed as organism-based. Conditions: in vitro. Put shortly:
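S. aureus Mu50 grown in Mueller–Hinton broth at 37 °C, aerobic; MICs determined in triplicate in flat-bottom 96-well microtiter plates following an earlier published method.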
(In broth dilution the organism is exposed to a series of concentrations in liquid medium.)

In data set [2] the test system is Staphylococcus aureus. Nature of the data set: Potentiation of vancomycin-mediated reduction in CFU per biofilm of Staphylococcus aureus Mu50 preincubated with compound at 100 uM for 20 hrs followed by vancomycin addition measured after 24 hrs (reference value: 30 +/- 14%). The data set is classed as functional. Set-up: scale not given: the % may be the effect or the level left. The essentials: (§1)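 Inoculum: overnight MH culture resuspended in 2× MH at OD590 0.2. Analogue present during 4 h adhesion at 37 °C, then after a saline wash for 20 h more at 37 °C. Biofilms then rinsed and exposed to vancomycin (20 μg/ml) alone in saline for 24 h at 37 °C. Line 5 uses analogue at 100 μM; line 4 uses lower concentrations, with EC50 as the level doubling vancomycin killing. CFU/biofilm counted by plating after vortex/sonication, as % reduction vs untreated control. n ≥ 9.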

Data set [3] relates to Staphylococcus aureus. Nature of the data set: Potentiation of vancomycin-mediated reduction in CFU per biofilm of Staphylococcus aureus Mu50 at 100 uM after 24 hrs (reference value: 30 +/- 14%). Details: scale not given: the % may be the effect or the level left. The data set is classed as functional.
The subject of data set [4] is Staphylococcus aureus. Nature of the data set: Potentiation of vancomycin-mediated reduction in CFU per biofilm of Staphylococcus aureus Mu50 preincubated for 20 hrs followed by vancomycin addition measured after 24 hrs. The data set is classed as functional, organism-based. The essentials:
as §1

Data set [5] relates to Staphylococcus aureus. Nature of the data set: Potentiation of vancomycin-mediated reduction in CFU per biofilm of Staphylococcus aureus Mu50 after 24 hrs. The data set is classed as functional, organism-based. Conditions: Mu50, 24 h.

Molecules are shown by their SMILES.

For `O=C(NC[C@]1(O)CO[C@H](Cn2cc(-c3ccccc3)nn2)[C@H]1O)c1ccccc1`, the MIC in the data set with Staphylococcus aureus [1] is greater than 500 µM. For the same molecule, the Activity was found to be 46% in the data set with Staphylococcus aureus [2] and 66% with Staphylococcus aureus [3].

The term EC50 denotes the concentration giving half of the maximal effect. In the case of `O=C(NC[C@]1(O)CO[C@H](CNC(=O)c2ccccc2OC(F)F)[C@H]1O)c1ccccc1`, the values for the EC50 in the data set on Staphylococcus aureus [4] and with Staphylococcus aureus [5] were 31 µM and 25.7 µM, respectively. Further, in the data set with Staphylococcus aureus [1], the MIC is greater than 500 µM. For the same molecule, the Activity came out at 81% in the data set on Staphylococcus aureus [2] and 78% in the data set with Staphylococcus aureus [3].

Consider `CCS(=O)(=O)NC[C@H]1OC[C@@](O)(CNC(=O)c2ccccc2)[C@@H]1O`, for which the MIC against Staphylococcus aureus [1] is greater than 500 µM. Moreover, the Activity with Staphylococcus aureus [2] amounted to 49%; with Staphylococcus aureus [3], 47%.

In the case of `O=C(NC[C@]1(O)CO[C@H](CNS(=O)(=O)c2ccc(-c3ccccc3)cc2)[C@H]1O)c1ccccc1`, the MIC against Staphylococcus aureus [1] is greater than 500 µM. Moreover, the Activity in the data set on Staphylococcus aureus [2] was 84%; in the data set with Staphylococcus aureus [3] it was 83%.

Consider `O=C(NC[C@]1(O)CO[C@H](CNC(=O)c2ccccc2Cl)[C@H]1O)c1ccccc1`, for which the EC50 in the data set with Staphylococcus aureus [4] and in the data set with Staphylococcus aureus [5] was 0.389 µM in each case.

On to `O=C(NC[C@]1(O)CO[C@H](Cn2nncc2-c2ccccc2)[C@H]1O)c1ccccc1`, for which, in the data set with Staphylococcus aureus [1], the MIC was greater than 500 µM. Moreover, the figures for the Activity in the data set on Staphylococcus aureus [2] and in the data set with Staphylococcus aureus [3] were 53% and 26%, respectively.

`O=C(NC[C@]1(O)CO[C@H](CNS(=O)(=O)C(F)(F)F)[C@H]1O)c1ccccc1` returned an MIC with Staphylococcus aureus [1] greater than 500 µM. The Activity in the data set on Staphylococcus aureus [2] stood at 71%; in the data set with Staphylococcus aureus [3] it was 57%.

For `CN(C[C@H]1OC[C@@](O)(CNC(=O)c2ccccc2)[C@@H]1O)C(=O)c1ccccc1`, the half-maximal effective concentration (EC50) in the data set with Staphylococcus aureus [4] is 8.5 µM; in the data set on Staphylococcus aureus [5] it was 24.3 µM. Further, in the data set on Staphylococcus aureus [1], the MIC is greater than 500 µM. The Activity in the data set with Staphylococcus aureus [2] is 94%; with Staphylococcus aureus [3], 90%.

For the molecule `O=C(NC[C@]1(O)CO[C@H](CNC(=O)c2ccccc2Br)[C@H]1O)c1ccccc1`, the half-maximal effective concentration (EC50) was found to be 9.8 µM in the data set on Staphylococcus aureus [4] and 19.7 µM in the data set with Staphylococcus aureus [5]. The molecule also gave an MIC with Staphylococcus aureus [1] greater than 500 µM. Besides, the Activity is listed as 96% in the data set with Staphylococcus aureus [2] and 82% in the data set with Staphylococcus aureus [3].

For `O=C(NC[C@]1(O)CO[C@H](CNS(=O)(=O)c2ccc(Cl)cc2)[C@H]1O)c1ccccc1`, the 50% effective concentration (EC50) with Staphylococcus aureus [4] was determined as 23.5 µM; with Staphylococcus aureus [5], 27.8 µM. In the data set on Staphylococcus aureus [1], this molecule yielded an MIC greater than 500 µM. The Activity was found to be 86% with Staphylococcus aureus [2] and 85% with Staphylococcus aureus [3].

With `O=C(NC[C@]1(O)CO[C@H](CNC(=O)c2ccccc2I)[C@H]1O)c1ccccc1`, the EC50 with Staphylococcus aureus [4] worked out at 1.9 µM; in the data set on Staphylococcus aureus [5] it was 20.4 µM. Moreover, the MIC with Staphylococcus aureus [1] is greater than 500 µM. In addition, the Activity is recorded as 96% in the data set with Staphylococcus aureus [2] and 84% in the data set on Staphylococcus aureus [3].

Consider `O=C(NC[C@]1(O)CO[C@H](CNS(=O)(=O)c2ccccc2)[C@H]1O)c1ccccc1`, for which the MIC against Staphylococcus aureus [1] is greater than 500 µM. Moreover, the Activity in the data set with Staphylococcus aureus [2] amounted to 78%; with Staphylococcus aureus [3], 69%.

`O=C(NC[C@]1(O)CO[C@H](CNC(=O)c2ccccc2OC(F)(F)F)[C@H]1O)c1ccccc1`: the results for the 50% effective concentration (EC50) in the data set on Staphylococcus aureus [4] and in the data set with Staphylococcus aureus [5] were 26.4 µM and 56.7 µM, respectively. Also, in the data set with Staphylococcus aureus [1], the MIC is greater than 500 µM. Moreover, the Activity in the data set with Staphylococcus aureus [2] was 78%; in the data set on Staphylococcus aureus [3], 69%.

On to `O=C(NC[C@]1(O)CO[C@H](CNCc2ccccc2)[C@H]1O)c1ccccc1`, for which the EC50 in the data set on Staphylococcus aureus [4] is 41.2 µM; in the data set on Staphylococcus aureus [5], 45.1 µM. Besides, the MIC in the data set with Staphylococcus aureus [1] was greater than 500 µM. Besides, the results for the Activity in the data set with Staphylococcus aureus [2] and with Staphylococcus aureus [3] were 81% and 78%, respectively.

In the data set on Staphylococcus aureus [1], `CS(=O)(=O)NC[C@H]1OC[C@@](O)(CNC(=O)c2ccccc2)[C@@H]1O` gave an MIC greater than 500 µM. In addition, the results for the Activity in the data set on Staphylococcus aureus [2] and in the data set on Staphylococcus aureus [3] were 69% and 62%, respectively.

As for `O=C(NC[C@]1(O)CO[C@H](CN2Cc3ccccc3C2=O)[C@H]1O)c1ccccc1`, the EC50 in the data set with Staphylococcus aureus [4] came out at 57.7 µM; in the data set on Staphylococcus aureus [5] it was 60.2 µM. The MIC against Staphylococcus aureus [1] was greater than 500 µM. The Activity with Staphylococcus aureus [2] is 75%; with Staphylococcus aureus [3] it was 70%.

`Cc1ccc(S(=O)(=O)NC[C@H]2OC[C@@](O)(CNC(=O)c3ccccc3)[C@@H]2O)cc1`: in the data set with Staphylococcus aureus [1], the MIC is greater than 500 µM. In addition, the values for the Activity in the data set with Staphylococcus aureus [2] and in the data set with Staphylococcus aureus [3] were 83% and 74%, respectively.

For the molecule `O=C(NC[C@@H]1OC[C@@](O)(CNC(=O)c2ccccc2)[C@@H]1O)c1ccccc1`, the concentration giving a half-maximal response (EC50) was 224 µM with Staphylococcus aureus [4] and greater than 250 µM in the data set on Staphylococcus aureus [5]. In the data set on Staphylococcus aureus [1], this molecule registered an MIC greater than 500 µM. Besides, the Activity is 48% in the data set with Staphylococcus aureus [2] and 44% with Staphylococcus aureus [3].

`O=C(NC[C@H]1OC[C@@](O)(CNC(=O)c2ccccc2)[C@@H]1O)Nc1ccccc1` displayed an MIC against Staphylococcus aureus [1] greater than 500 µM. Moreover, the Activity with Staphylococcus aureus [2] was found to be 76%; in the data set with Staphylococcus aureus [3], 81%.

For `CC(C)S(=O)(=O)NC[C@H]1OC[C@@](O)(CNC(=O)c2ccccc2)[C@@H]1O`, in the data set with Staphylococcus aureus [1], the MIC is greater than 500 µM. The figures for the Activity with Staphylococcus aureus [2] and with Staphylococcus aureus [3] were 72% and 67%, respectively.

For `O=C(NC[C@]1(O)CO[C@H](CNC(=S)Nc2ccccc2)[C@H]1O)c1ccccc1`, the MIC in the data set with Staphylococcus aureus [1] was greater than 500 µM. The Activity came to 80% in the data set with Staphylococcus aureus [2] and 73% with Staphylococcus aureus [3].

As to `O=C(NC[C@H]1OC[C@@](O)(CNC(=O)c2ccccc2)[C@@H]1O)c1ccccc1`, the concentration giving a half-maximal response (EC50) came out at 97 µM in the data set with Staphylococcus aureus [4] and 124 µM in the data set with Staphylococcus aureus [5]. This molecule had an MIC against Staphylococcus aureus [1] greater than 500 µM. Besides, the Activity worked out at 66% in the data set on Staphylococcus aureus [2] and 65% in the data set with Staphylococcus aureus [3].

`O=C(NC[C@]1(O)CO[C@H](CNS(=O)(=O)c2ccccc2Cl)[C@H]1O)c1ccccc1`: the MIC against Staphylococcus aureus [1] was greater than 500 µM. Moreover, the Activity in the data set with Staphylococcus aureus [2] turned out to be 65%; in the data set with Staphylococcus aureus [3], 73%.

Regarding `O=C(OC[C@H]1OC(O)[C@@](O)(COC(=O)c2cc(O)c(O)c(O)c2)[C@@H]1O)c1cc(O)c(O)c(O)c1` (stereo partly drawn) [HAMAMELITANNIN], the EC50 with Staphylococcus aureus [4] turned out to be 146 µM; with Staphylococcus aureus [5], 165 µM. The molecule further registered an MIC with Staphylococcus aureus [1] greater than 500 µM. Further, the Activity in the data set with Staphylococcus aureus [2] and in the data set with Staphylococcus aureus [3] was 57% in each case.

Source of the values: ChEMBL document CHEMBL4431338, “Design, synthesis and biological evaluation of novel hamamelitannin analogues as potentiators for vancomycin in the treatment of biofilm related Staphylococcus aureus infections” (Bioorg Med Chem, 2016).
